For 6 compounds, inhibition results are on record in ChEMBL document CHEMBL4265907, “Design, synthesis and pharmacological evaluation of N4,N6-disubstituted pyrimidine-4,6-diamine derivatives as potent EGFR inhibitors in non-small cell lung cancer” (Eur J Med Chem, 2018).

In test [1] the target is Receptor tyrosine-protein kinase erbB-4 (Homo sapiens) (UniProt Q15303). The experiment in a line: Inhibition of N-terminal GST-tagged human HER4 cytoplasmic domain (676 to 1308 residues) expressed in baculovirus expression system at 1 uM using FAM-labeled peptide as substrate after 10 mins by mobility shift assay relative to control. The method, boiled down: (§1)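 Caliper mobility-shift kinase assay. Kinase in kinase base buffer was preincubated with compound for 10 min at room temperature. FAM-labelled peptide and ATP at Km were then added, and the reaction ran at 28 °C until quenched with buffer. Screening concentration was 1 µM. Percent inhibition = (max − conversion)/(max − min) × 100, with DMSO as max and a low control as min.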

Test [2] has as its target Fibroblast growth factor receptor 4 (Homo sapiens) (UniProt P22455). Kind of test: Inhibition of N-terminal GST-tagged human FGFR4 cytoplasmic domain (460 to 802 residues) expressed in baculovirus expression system at 1 uM using FAM-labeled peptide as substrate after 10 mins by mobility shift assay relative to control. The gist of the method:
as §1

Test [3] deals with Receptor-type tyrosine-protein kinase FLT3 (Homo sapiens) (UniProt P36888). The experiment in a line: Inhibition of human N-terminal GST-tagged FLT3 cytoplasmic domain (564 to 993 residues) expressed in baculovirus expression system at 1 uM using FAM-labeled peptide as substrate after 10 mins by mobility shift assay relative to control. The method, boiled down:
as §1

Test [4] deals with Tyrosine-protein kinase JAK1 (Homo sapiens) (UniProt P23458). Kind of test: Inhibition of human N-terminal GST-tagged JAK1 catalytic domain (850 to 1154 residues) expressed in baculovirus expression system at 1 uM using FAM-labeled peptide as substrate after 10 mins by mobility shift assay relative to control. The method, boiled down:
as §1

For test [5], the target named is T1, Mitogen-activated protein kinase kinase kinase kinase 2 (Homo sapiens) (UniProt Q12851).
T1 sequence (whole entry): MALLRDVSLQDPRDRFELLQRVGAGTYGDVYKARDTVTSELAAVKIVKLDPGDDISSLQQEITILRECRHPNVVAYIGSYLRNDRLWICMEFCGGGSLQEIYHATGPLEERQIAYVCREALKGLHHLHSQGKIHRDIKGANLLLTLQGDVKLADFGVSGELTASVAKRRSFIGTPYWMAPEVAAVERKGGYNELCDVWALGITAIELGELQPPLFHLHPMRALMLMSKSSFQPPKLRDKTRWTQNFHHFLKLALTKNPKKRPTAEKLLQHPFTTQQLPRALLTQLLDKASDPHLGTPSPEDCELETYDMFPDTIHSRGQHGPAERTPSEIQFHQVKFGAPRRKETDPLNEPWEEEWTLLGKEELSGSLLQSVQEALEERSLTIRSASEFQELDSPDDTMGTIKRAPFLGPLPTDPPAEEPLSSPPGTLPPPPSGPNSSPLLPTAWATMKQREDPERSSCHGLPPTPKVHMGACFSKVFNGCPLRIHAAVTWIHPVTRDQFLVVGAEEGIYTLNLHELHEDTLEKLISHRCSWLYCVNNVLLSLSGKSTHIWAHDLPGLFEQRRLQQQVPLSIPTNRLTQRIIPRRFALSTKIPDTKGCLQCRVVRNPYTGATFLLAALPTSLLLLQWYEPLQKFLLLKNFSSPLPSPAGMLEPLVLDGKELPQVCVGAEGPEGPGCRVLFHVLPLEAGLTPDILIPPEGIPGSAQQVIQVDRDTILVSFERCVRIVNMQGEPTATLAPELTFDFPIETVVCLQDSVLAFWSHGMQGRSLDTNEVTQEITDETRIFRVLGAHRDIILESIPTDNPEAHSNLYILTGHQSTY
Kind of test: Inhibition of human N-terminal GST-tagged full length MAP4K2 (1 to 820 residues) expressed in baculovirus expression system at 1 uM using FAM-labeled peptide as substrate after 10 mins by mobility shift assay relative to control. The gist of the method:
as §1

The target in test [6] is Serine/threonine-protein kinase B-raf (Homo sapiens) (UniProt P15056). The experiment in a line: Inhibition of recombinant human GST-tagged full length BRAF expressed in baculovirus expression system at 1 uM using FAM-labeled peptide as substrate after 10 mins by mobility shift assay relative to control. The method, boiled down: as §1
Test [7] has as its target Hepatocyte growth factor receptor (Homo sapiens) (UniProt P08581). The experiment in a line: Inhibition of N-terminal GST-tagged human MET cytoplasmic domain (956 to 1390 residues) expressed in baculovirus expression system at 1 uM using FAM-labeled peptide as substrate after 10 mins by mobility shift assay relative to control. The method, boiled down: as §1
Test [8] deals with Platelet-derived growth factor receptor beta (Homo sapiens) (UniProt P09619). The experiment in a line: Inhibition of N-terminal GST-tagged human PDGFRbeta cytoplasmic domain (557 to 1106 residues) expressed in baculovirus expression system at 1 uM using FAM-labeled peptide as substrate after 10 mins by mobility shift assay relative to control. The gist of the method:
as §1

Test [9] has as its target Insulin-like growth factor 1 receptor (Homo sapiens) (UniProt P08069). Kind of test: Inhibition of human His-tagged IGF1R cytoplasmic domain (960 to 1397 residues) expressed in baculovirus expression system at 1 uM using FAM-labeled peptide as substrate after 10 mins by mobility shift assay relative to control. The method, boiled down:
as §1

Test [10] addresses Platelet-derived growth factor receptor alpha (Homo sapiens) (UniProt P16234). Kind of test: Inhibition of recombinant human GST-tagged PDGFRalpha cytoplasmic domain (550 to 1089 residues) expressed in baculovirus expression system at 1 uM using FAM-labeled peptide as substrate after 10 mins by mobility shift assay relative to control. The method, boiled down: as §1
In test [11] the target is T2, Aurora kinase A (Homo sapiens) (UniProt O14965).
T2 sequence (whole entry): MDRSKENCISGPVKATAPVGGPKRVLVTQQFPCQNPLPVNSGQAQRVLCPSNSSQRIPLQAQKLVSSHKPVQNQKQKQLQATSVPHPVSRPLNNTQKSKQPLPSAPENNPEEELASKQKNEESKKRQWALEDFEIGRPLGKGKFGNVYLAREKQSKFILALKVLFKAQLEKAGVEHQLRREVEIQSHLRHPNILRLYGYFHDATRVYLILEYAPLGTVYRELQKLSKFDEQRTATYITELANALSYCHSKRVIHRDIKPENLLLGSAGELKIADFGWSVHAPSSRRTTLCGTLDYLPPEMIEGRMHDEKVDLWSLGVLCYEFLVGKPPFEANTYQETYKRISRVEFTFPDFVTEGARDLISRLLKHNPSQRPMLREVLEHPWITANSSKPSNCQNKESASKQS
Kind of test: Inhibition of human N-terminal GST-tagged AURA (1 to 403 residues) expressed in baculovirus expression system at 1 uM using FAM-labeled peptide as substrate after 10 mins by mobility shift assay relative to control. The gist of the method:
as §1

The target in test [12] is Fibroblast growth factor receptor 2 (Homo sapiens) (UniProt P21802). The experiment in a line: Inhibition of N-terminal GST-tagged human FGFR2 cytoplasmic domain (399 to 821 residues) expressed in baculovirus expression system at 1 uM using FAM-labeled peptide as substrate after 10 mins by mobility shift assay relative to control. The method, boiled down: as §1
For test [13], the target named is Mast/stem cell growth factor receptor Kit (Homo sapiens) (UniProt P10721). Kind of test: Inhibition of recombinant human N-terminal GST-tagged c-KIT (544 to end residues) expressed in baculovirus infected Sf21 cells at 1 uM using FAM-labeled peptide as substrate after 10 mins by mobility shift assay relative to control. The gist of the method: as §1
Chain of Mast/stem cell growth factor receptor Kit (Homo sapiens) (P10721 whole entry): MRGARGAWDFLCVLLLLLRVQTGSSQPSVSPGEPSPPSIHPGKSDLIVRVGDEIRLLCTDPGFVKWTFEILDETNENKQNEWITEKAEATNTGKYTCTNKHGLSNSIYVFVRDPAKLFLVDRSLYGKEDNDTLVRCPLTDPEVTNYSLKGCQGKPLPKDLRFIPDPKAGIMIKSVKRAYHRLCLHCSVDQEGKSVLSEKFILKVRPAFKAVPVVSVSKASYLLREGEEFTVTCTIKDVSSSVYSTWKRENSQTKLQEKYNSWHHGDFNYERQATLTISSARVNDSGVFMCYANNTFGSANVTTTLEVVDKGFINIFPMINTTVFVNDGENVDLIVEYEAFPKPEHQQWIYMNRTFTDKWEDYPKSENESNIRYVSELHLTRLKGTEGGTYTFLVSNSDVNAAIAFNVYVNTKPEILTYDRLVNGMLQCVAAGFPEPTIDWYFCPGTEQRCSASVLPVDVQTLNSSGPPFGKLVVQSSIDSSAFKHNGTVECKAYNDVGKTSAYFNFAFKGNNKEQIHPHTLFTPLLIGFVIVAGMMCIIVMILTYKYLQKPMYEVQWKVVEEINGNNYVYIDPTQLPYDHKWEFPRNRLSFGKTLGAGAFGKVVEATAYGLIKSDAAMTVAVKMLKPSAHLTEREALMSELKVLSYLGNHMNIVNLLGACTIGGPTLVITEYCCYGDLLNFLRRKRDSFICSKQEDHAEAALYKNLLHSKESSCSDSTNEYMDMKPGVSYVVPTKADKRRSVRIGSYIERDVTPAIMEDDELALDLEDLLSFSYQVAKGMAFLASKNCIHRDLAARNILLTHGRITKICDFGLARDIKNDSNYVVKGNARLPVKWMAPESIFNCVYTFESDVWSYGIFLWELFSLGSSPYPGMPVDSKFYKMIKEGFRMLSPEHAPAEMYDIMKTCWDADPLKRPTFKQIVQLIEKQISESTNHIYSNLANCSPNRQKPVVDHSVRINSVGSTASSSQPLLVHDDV

One may read the inhibition as the drop in the measured response relative to a control, in per cent.

Chain of Receptor-type tyrosine-protein kinase FLT3 (Homo sapiens) (P36888 whole entry, the tested form may be a part): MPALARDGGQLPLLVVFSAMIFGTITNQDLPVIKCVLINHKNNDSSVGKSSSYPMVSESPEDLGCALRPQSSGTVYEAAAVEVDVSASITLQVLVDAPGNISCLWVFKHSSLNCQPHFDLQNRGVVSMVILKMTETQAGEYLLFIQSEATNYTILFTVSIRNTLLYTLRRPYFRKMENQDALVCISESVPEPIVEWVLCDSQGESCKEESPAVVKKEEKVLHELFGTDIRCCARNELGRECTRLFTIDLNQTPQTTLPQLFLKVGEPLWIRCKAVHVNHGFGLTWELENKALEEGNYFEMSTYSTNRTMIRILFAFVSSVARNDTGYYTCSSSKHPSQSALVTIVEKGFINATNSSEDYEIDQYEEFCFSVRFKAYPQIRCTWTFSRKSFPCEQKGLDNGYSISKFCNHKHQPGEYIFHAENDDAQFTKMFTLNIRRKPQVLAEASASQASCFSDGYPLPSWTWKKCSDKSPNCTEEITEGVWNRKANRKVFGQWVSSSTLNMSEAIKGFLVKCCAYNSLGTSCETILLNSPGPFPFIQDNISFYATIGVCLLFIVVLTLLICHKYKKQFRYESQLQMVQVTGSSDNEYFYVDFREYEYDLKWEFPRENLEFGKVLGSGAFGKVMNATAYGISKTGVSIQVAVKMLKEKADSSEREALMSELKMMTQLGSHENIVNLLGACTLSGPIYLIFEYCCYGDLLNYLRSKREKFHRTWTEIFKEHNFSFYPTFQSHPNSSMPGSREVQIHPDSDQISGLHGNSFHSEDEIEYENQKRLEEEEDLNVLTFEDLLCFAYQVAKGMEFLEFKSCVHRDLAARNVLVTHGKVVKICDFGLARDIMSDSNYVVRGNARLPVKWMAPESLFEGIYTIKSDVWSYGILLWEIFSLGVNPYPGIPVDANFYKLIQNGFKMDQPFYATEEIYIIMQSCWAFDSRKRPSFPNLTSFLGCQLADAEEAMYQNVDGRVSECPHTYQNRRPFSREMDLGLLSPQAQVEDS
Chain of Tyrosine-protein kinase JAK1 (Homo sapiens) (P23458 whole entry, the tested form may be a part): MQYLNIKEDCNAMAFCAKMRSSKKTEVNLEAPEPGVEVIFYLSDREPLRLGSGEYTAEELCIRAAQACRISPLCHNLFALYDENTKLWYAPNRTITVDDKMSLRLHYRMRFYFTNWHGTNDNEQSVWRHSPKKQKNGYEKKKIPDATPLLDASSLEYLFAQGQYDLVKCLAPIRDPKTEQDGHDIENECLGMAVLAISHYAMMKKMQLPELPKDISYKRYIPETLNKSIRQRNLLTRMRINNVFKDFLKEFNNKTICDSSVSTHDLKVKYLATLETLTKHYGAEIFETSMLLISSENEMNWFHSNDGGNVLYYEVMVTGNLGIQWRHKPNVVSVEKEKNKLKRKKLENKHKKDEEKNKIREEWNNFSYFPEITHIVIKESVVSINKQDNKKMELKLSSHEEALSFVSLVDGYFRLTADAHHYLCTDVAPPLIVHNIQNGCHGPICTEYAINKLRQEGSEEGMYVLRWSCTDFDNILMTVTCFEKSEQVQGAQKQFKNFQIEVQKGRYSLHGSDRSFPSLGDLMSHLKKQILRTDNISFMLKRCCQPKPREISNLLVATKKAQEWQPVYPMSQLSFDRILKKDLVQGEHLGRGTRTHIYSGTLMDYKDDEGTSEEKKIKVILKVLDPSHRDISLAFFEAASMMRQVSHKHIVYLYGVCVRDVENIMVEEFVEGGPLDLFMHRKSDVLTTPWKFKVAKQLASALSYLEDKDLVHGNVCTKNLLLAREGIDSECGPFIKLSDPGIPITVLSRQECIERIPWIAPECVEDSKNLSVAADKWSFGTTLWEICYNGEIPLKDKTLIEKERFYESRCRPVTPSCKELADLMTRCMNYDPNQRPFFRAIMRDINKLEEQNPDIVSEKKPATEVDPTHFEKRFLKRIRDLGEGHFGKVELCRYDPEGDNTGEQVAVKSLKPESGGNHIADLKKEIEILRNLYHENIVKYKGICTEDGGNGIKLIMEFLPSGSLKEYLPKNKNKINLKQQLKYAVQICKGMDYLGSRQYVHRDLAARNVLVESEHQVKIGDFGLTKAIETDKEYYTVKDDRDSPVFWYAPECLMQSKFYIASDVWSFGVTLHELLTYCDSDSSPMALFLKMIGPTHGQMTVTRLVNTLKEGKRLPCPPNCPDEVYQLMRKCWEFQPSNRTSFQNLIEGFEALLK
Chain of Insulin-like growth factor 1 receptor (Homo sapiens) (P08069 31-736 limits assumed): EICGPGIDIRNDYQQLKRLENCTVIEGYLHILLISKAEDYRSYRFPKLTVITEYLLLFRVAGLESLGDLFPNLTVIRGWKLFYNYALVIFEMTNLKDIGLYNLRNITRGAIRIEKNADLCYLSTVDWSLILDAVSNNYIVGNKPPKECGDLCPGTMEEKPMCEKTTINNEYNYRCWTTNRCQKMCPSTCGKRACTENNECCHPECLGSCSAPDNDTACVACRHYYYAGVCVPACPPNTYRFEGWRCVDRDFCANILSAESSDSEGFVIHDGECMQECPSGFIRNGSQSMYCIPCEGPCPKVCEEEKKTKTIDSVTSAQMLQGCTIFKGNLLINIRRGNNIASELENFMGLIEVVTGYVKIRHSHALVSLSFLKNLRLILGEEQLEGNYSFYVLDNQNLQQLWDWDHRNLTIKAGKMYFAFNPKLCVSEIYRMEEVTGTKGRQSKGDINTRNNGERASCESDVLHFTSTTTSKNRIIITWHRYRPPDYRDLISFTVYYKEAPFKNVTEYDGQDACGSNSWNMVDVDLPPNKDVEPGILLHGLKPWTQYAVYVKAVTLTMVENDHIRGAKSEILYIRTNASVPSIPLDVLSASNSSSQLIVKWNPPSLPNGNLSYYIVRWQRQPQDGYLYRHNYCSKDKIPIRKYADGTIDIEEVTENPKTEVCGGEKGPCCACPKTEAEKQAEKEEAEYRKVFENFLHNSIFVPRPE
Chain of Insulin-like growth factor 1 receptor (Homo sapiens) (P08069 741-1367 limits assumed): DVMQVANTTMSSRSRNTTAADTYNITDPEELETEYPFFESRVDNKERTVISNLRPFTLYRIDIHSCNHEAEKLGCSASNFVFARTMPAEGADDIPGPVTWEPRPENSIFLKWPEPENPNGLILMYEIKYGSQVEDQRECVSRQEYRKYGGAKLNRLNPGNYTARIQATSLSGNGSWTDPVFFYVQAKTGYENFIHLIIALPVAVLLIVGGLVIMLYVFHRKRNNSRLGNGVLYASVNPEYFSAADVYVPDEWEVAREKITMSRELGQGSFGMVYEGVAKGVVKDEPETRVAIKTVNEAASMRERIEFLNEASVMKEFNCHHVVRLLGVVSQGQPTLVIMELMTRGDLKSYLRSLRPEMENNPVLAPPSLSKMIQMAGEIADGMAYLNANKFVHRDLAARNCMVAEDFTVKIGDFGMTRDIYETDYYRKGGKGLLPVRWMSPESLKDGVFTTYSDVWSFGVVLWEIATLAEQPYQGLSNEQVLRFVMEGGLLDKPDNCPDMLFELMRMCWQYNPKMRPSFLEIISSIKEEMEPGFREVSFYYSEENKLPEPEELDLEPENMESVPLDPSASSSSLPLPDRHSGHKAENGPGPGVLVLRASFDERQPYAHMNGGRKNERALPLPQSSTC

Regarding `CCOC(=O)c1ccc(Nc2cc(NC(=O)CCCC(=O)O)ncn2)cc1`, the inhibition in test [1] is 27.1%; in [2], -0.6%; in test [3], 11.5%; in test [4] it was -3.1%; in test [5], 5.5%; in [6], 12.7%. Further, the inhibition in test [7] came out at 4.4%; in test [8] it was 24.2%; in test [9], 9.2%; in test [10], 4.7%; in test [11], 17.3%; in [12], 7.2%. Further, the inhibition in [13] was determined as 5.9%.
As to `O=C(O)CCCC(=O)Nc1cc(N2CCOCC2)ncn1`, the inhibition in [1] was 8.3%; in [2], 4%; in test [3] it was 16.4%; in test [4] it was -2.4%; in test [5] it was 3.3%; in [6], 16.7%. The inhibition in test [7] was 9.2%; in test [8], 10%; in test [9], 4%; in [10], 9.2%; in test [11], 49%; in test [12], 5.9%. In addition, the inhibition in [13] was -4.4%.
As to `COc1ccc(Nc2cc(NC(=O)c3ccccc3)ncn2)cc1`, the inhibition in [1] was 71.4%; in test [2], 1.8%; in test [3], 6.9%; in test [4], -0.8%; in test [5], -3.2%; in test [6], 16.6%. Moreover, the inhibition in [7] is 3.3%; in test [8], 29.4%; in test [9], 5.3%; in test [10], 21.7%; in test [11], 2.6%; in [12], 8.3%. In test [13], the inhibition stood at 26%.
Turning to `COc1cccc(Nc2cc(NC(=O)CCCC(=O)O)ncn2)c1`, the inhibition in test [1] was 21.7%; in test [2], 21.6%; in test [3], 10.5%; in [4] it was -0.7%; in [5], 10.5%; in [6], 11.3%. Also, the inhibition in test [7] was found to be 12%; in [8] it was 10.3%; in [9] it was 10.1%; in [10] it was 8%; in test [11], 19.8%; in test [12] it was 21.4%. Also, the inhibition in test [13] turned out to be 13.3%.
`O=C(O)CCCC(=O)Nc1cc(Nc2cccc(Cl)c2)ncn1`: the inhibition in test [1] was 88.6%; in test [2] it was 8.8%; in [3] it was 35.5%; in test [4], -1%; in test [5], 9.2%; in test [6], 79.3%. The inhibition in [7] came out at 4%; in [8], 74.1%; in test [9], 13.2%; in test [10], 43%; in test [11] it was 8.7%; in test [12], 16.5%. The inhibition in test [13] came to 13.3%.
As for `COc1cccc(Nc2cc(Nc3cc(OC)ccc3OC)ncn2)c1`, the inhibition was 11.3% in test [1]; 4.8% in [2]; 59.1% in test [3]; -1.4% in test [4]; 5.4% in test [5]; 47.5% in [6]. Moreover, the inhibition turned out to be 7.2% in test [7]; 30.4% in test [8]; 6.3% in test [9]; 26.9% in test [10]; 52.3% in test [11]; 9.8% in test [12]. Moreover, the inhibition in test [13] stood at 0.4%.
